Columns and labels:
Clostridium perfringens [1] = assay: Antimicrobial activity against Clostridium perfringens after 48 hrs by agar dilution method; format: functional
Anaerococcus prevotii [2] = assay: Antimicrobial activity against Anaerococcus prevotii assessed as percent susceptible isolates after 48 hrs by agar dilution method; format: functional
Clostridium perfringens [3] = assay: Antimicrobial activity against Clostridium perfringens assessed as percent susceptible isolates after 48 hrs by agar dilution method; format: functional
Schaalia meyeri = assay: Antimicrobial activity against Actinomyces meyeri assessed as percent resistant isolates after 48 hrs by agar dilution method; format: functional
How it was run: (§1)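 CLSI agar dilution on recent Korean clinical anaerobe isolates. Inoculum 10^5 CFU per spot by replicator. Plates incubated in an anaerobic chamber at 37°C for 48 h. For piperacillin plus tazobactam, tazobactam was held constant at 4 μg/ml. Resistance and susceptibility rates derived from MICs.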

Prevotella intermedia [4] = assay: Antimicrobial activity against Prevotella intermedia assessed as percent susceptible isolates after 48 hrs by agar dilution method; format: functional
How it was run: (§2)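 CLSI agar dilution (M11-A7); inoculum 10^5 CFU applied by replicator; plates incubated anaerobically 48 h at 37°C. For piperacillin-tazobactam, tazobactam held constant at 4 μg/ml.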

[5] = test system: Bacteroides thetaiotaomicron; assay: Antimicrobial activity against Bacteroides thetaiotaomicron assessed as percent resistant isolates after 48 hrs by agar dilution method; format: functional; how it was run: as §1
Clostridioides difficile [6] = assay: Antimicrobial activity against Clostridium difficile assessed as percent susceptible isolates after 48 hrs by agar dilution method; format: functional
Hoylesella oralis = assay: Antimicrobial activity against Prevotella oralis assessed as percent resistant isolates after 48 hrs by agar dilution method; format: functional; how it was run: as §1
Prevotella bivia [7] = assay: Antimicrobial activity against Prevotella bivia assessed as percent resistant isolates after 48 hrs by agar dilution method; format: functional; how it was run: as §1
Fusobacterium varium = assay: Antimicrobial activity against Fusobacterium varium after 48 hrs by agar dilution method; format: functional; how it was run: as §2
Anaerococcus prevotii [8] = assay: Antimicrobial activity against Anaerococcus prevotii after 48 hrs by agar dilution method; format: functional
How it was run: (§3)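 MICs on clinical anaerobe isolates by the CLSI agar dilution method. Inoculum of 10^5 CFU applied with a Steers replicator. Plates incubated 48 h at 37°C in an anaerobic chamber.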

[9] = test system: Bacteroides thetaiotaomicron; assay: Antimicrobial activity against Bacteroides thetaiotaomicron after 48 hrs by agar dilution method; format: functional; how it was run: as §3
[10] = test system: Peptostreptococcus anaerobius; assay: Antimicrobial activity against Peptostreptococcus anaerobius after 48 hrs by agar dilution method; format: functional; how it was run: as §2
Bifidobacterium sp. [11] = assay: Antimicrobial activity against Bifidobacterium sp. assessed as percent resistant isolates after 48 hrs by agar dilution method; format: functional; how it was run: as §1
Anaerococcus prevotii [12] = assay: Antimicrobial activity against Anaerococcus prevotii assessed as percent resistant isolates after 48 hrs by agar dilution method; format: functional; how it was run: as §1
Bacteroides caccae [13] = assay: Antimicrobial activity against Bacteroides caccae after 48 hrs by agar dilution method; format: functional; how it was run: as §3
Eggerthella lenta [14] = assay: Antimicrobial activity against Eubacterium lentum assessed as percent susceptible isolates after 48 hrs by agar dilution method; format: functional; how it was run: as §2
Parvimonas micra = assay: Antimicrobial activity against Peptostreptococcus micros assessed as percent susceptible isolates after 48 hrs by agar dilution method; format: functional; how it was run: as §1
Eubacterium sp. [15] = assay: Antimicrobial activity against Eubacterium sp. after 48 hrs by agar dilution method; format: functional; how it was run: as §2
Bacteroides caccae [16] = assay: Antimicrobial activity against Bacteroides caccae assessed as percent resistant isolates after 48 hrs by agar dilution method; format: functional; how it was run: as §1
Finegoldia magna [17] = assay: Antimicrobial activity against Finegoldia magna assessed as percent resistant isolates after 48 hrs by agar dilution method; format: functional; how it was run: as §1
Eubacterium sp. [18] = assay: Antimicrobial activity against Eubacterium sp. assessed as percent resistant isolates after 48 hrs by agar dilution method; format: functional; how it was run: as §1
Clostridioides difficile [19] = assay: Antimicrobial activity against Clostridium difficile after 48 hrs by agar dilution method; format: functional
Schaalia odontolytica [20] = assay: Antimicrobial activity against Actinomyces odontolyticus after 48 hrs by agar dilution method; format: functional; how it was run: as §3
Eggerthella lenta [21] = assay: Antimicrobial activity against Eubacterium lentum after 48 hrs by agar dilution method; format: functional; how it was run: as §2
Bacteroides caccae [22] = assay: Antimicrobial activity against Bacteroides caccae assessed as percent susceptible isolates after 48 hrs by agar dilution method; format: functional
[23] = test system: Bifidobacterium adolescentis; assay: Antimicrobial activity against Bifidobacterium adolescentis assessed as percent susceptible isolates after 48 hrs by agar dilution method; format: functional
Eggerthella lenta [24] = assay: Antimicrobial activity against Eubacterium lentum assessed as percent resistant isolates after 48 hrs by agar dilution method; format: functional; how it was run: as §1
Prevotella intermedia [25] = assay: Antimicrobial activity against Prevotella intermedia assessed as percent resistant isolates after 48 hrs by agar dilution method; format: functional; how it was run: as §1
Actinomyces israelii = assay: Antimicrobial activity against Actinomyces israelii assessed as percent resistant isolates after 48 hrs by agar dilution method; format: functional; how it was run: as §1
Schaalia odontolytica [26] = assay: Antimicrobial activity against Actinomyces odontolyticus assessed as percent resistant isolates after 48 hrs by agar dilution method; format: functional; how it was run: as §1
Actinomyces naeslundii = assay: Antimicrobial activity against Actinomyces naeslundii assessed as percent susceptible isolates after 48 hrs by agar dilution method; format: functional
[27] = test system: Bifidobacterium adolescentis; assay: Antimicrobial activity against Bifidobacterium adolescentis after 48 hrs by agar dilution method; format: functional; how it was run: as §3
[28] = test system: Bifidobacterium adolescentis; assay: Antimicrobial activity against Bifidobacterium adolescentis assessed as percent resistant isolates after 48 hrs by agar dilution method; format: functional; how it was run: as §1
Bifidobacterium sp. [29] = assay: Antimicrobial activity against Bifidobacterium sp. after 48 hrs by agar dilution method; format: functional; how it was run: as §3
Phocaeicola vulgatus = assay: Antimicrobial activity against Bacteroides vulgatus after 48 hrs by agar dilution method; format: functional; how it was run: as §3
Eubacterium sp. [30] = assay: Antimicrobial activity against Eubacterium sp. assessed as percent susceptible isolates after 48 hrs by agar dilution method; format: functional; how it was run: as §2
Finegoldia magna [31] = assay: Antimicrobial activity against Finegoldia magna after 48 hrs by agar dilution method; format: functional; how it was run: as §2
Schaalia odontolytica [32] = assay: Antimicrobial activity against Actinomyces odontolyticus assessed as percent susceptible isolates after 48 hrs by agar dilution method; format: functional
Fusobacterium necrogenes = assay: Antimicrobial activity against Fusobacterium necrogenes after 48 hrs by agar dilution method; format: functional; how it was run: as §2
Bacteroides ovatus = assay: Antimicrobial activity against Bacteroides ovatus after 48 hrs by agar dilution method; format: functional; how it was run: as §3
[33] = test system: Peptoniphilus asaccharolyticus; assay: Antimicrobial activity against Peptoniphilus asaccharolyticus assessed as percent susceptible isolates after 48 hrs by agar dilution method; format: functional; how it was run: as §2
[34] = test system: Parabacteroides distasonis; assay: Antimicrobial activity against Bacteroides distasonis assessed as percent susceptible isolates after 48 hrs by agar dilution method; format: functional
[35] = test system: Peptoniphilus asaccharolyticus; assay: Antimicrobial activity against Peptoniphilus asaccharolyticus assessed as percent resistant isolates after 48 hrs by agar dilution method; format: functional; how it was run: as §1
Prevotella bivia [36] = assay: Antimicrobial activity against Prevotella bivia assessed as percent susceptible isolates after 48 hrs by agar dilution method; format: functional; how it was run: as §2
Clostridioides difficile [37] = assay: Antimicrobial activity against Clostridium difficile assessed as percent resistant isolates after 48 hrs by agar dilution method; format: functional
Prevotella buccae = assay: Antimicrobial activity against Prevotella buccae assessed as percent resistant isolates after 48 hrs by agar dilution method; format: functional, Segatella buccae; how it was run: as §1
[38] = test system: Peptoniphilus asaccharolyticus; assay: Antimicrobial activity against Peptoniphilus asaccharolyticus after 48 hrs by agar dilution method; format: functional; how it was run: as §2

CCN1CCN(C(=O)N[C@@H](C(=O)N[C@@H]2C(=O)N3[C@@H]2SC(C)(C)[C@@H]3C(=O)O)c2ccccc2)C(=O)C1=O [PIPERACILLIN]
0.25 µg/mL: MIC50 (Clostridium perfringens [1]) | MIC90 (Anaerococcus prevotii [8]) | MIC50 [10]
4 µg/mL: MIC50 (Clostridioides difficile [19])
51%: Activity [5] | Activity (Bacteroides caccae [16])
92%: Activity (Eggerthella lenta [14]) | Activity [23] | Activity (Actinomyces naeslundii) | Activity (Eubacterium sp. [30]) | Activity (Schaalia odontolytica [32])
42%: Activity (Bacteroides caccae [22]) | Activity [34]
78%: Activity (Prevotella bivia [36])
128 µg/mL: MIC50 [9] | MIC50 (Bacteroides caccae [13]) | MIC50 (Phocaeicola vulgatus) | MIC50 (Bacteroides ovatus)
16 µg/mL: MIC90 [10]
11%: Activity (Hoylesella oralis) | Activity (Prevotella bivia [7]) | Activity (Prevotella buccae)
≤ 0.06 µg/mL: MIC50 (Finegoldia magna [31]) | MIC50 [38] | MIC90 [38]
100%: Activity (Anaerococcus prevotii [2]) | Activity (Clostridium perfringens [3]) | Activity (Prevotella intermedia [4]) | Activity (Clostridioides difficile [6]) | Activity [33]
0.125 µg/mL: MIC50 (Anaerococcus prevotii [8]) | MIC90 (Finegoldia magna [31])
8 µg/mL: MIC90 (Eubacterium sp. [15]) | MIC90 (Clostridioides difficile [19]) | MIC90 (Schaalia odontolytica [20]) | MIC90 (Eggerthella lenta [21]) | MIC90 [27] | MIC90 (Bifidobacterium sp. [29])
0.5 µg/mL: MIC90 (Clostridium perfringens [1])
0.06 µg/mL: MIC (Fusobacterium varium) | MIC (Fusobacterium necrogenes)
> 256 µg/mL: MIC90 [9] | MIC90 (Bacteroides caccae [13]) | MIC90 (Phocaeicola vulgatus) | MIC90 (Bacteroides ovatus)
0%: Activity (Schaalia meyeri) | Activity (Bifidobacterium sp. [11]) | Activity (Anaerococcus prevotii [12]) | Activity (Parvimonas micra) | Activity (Finegoldia magna [17]) | Activity (Eubacterium sp. [18]) | Activity (Eggerthella lenta [24]) | Activity (Prevotella intermedia [25]) | Activity (Actinomyces israelii) | Activity (Schaalia odontolytica [26]) | Activity [28] | Activity [35] | Activity (Clostridioides difficile [37])
1 µg/mL: MIC50 (Eubacterium sp. [15]) | MIC50 (Schaalia odontolytica [20]) | MIC50 (Eggerthella lenta [21]) | MIC50 [27] | MIC50 (Bifidobacterium sp. [29])

CO[C@@]1(NC(=O)C2SC(=C(C(N)=O)C(=O)O)S2)C(=O)N2C(C(=O)O)=C(CSc3nnnn3C)CS[C@@H]21 (some centres not stated) [CEFOTETAN]
31%: Activity (Parvimonas micra)
128 µg/mL: MIC90 (Clostridioides difficile [19])
2 µg/mL: MIC90 (Anaerococcus prevotii [8]) | MIC90 (Finegoldia magna [31])
17%: Activity (Hoylesella oralis) | Activity (Prevotella bivia [7]) | Activity (Clostridioides difficile [37]) | Activity (Prevotella buccae)
86%: Activity [5] | Activity (Bacteroides caccae [16])
100%: Activity (Anaerococcus prevotii [2]) | Activity (Clostridium perfringens [3]) | Activity (Prevotella intermedia [4]) | Activity [33]
89%: Activity (Bacteroides caccae [22]) | Activity [34]
85%: Activity (Eggerthella lenta [14]) | Activity [23] | Activity (Actinomyces naeslundii) | Activity (Eubacterium sp. [30]) | Activity (Schaalia odontolytica [32])
8 µg/mL: MIC (Clostridioides difficile [19]) | MIC50 (Clostridioides difficile [19])
15%: Activity (Schaalia meyeri) | Activity (Bifidobacterium sp. [11]) | Activity (Eubacterium sp. [18]) | Activity (Eggerthella lenta [24]) | Activity (Actinomyces israelii) | Activity (Schaalia odontolytica [26])
> 128 µg/mL: MIC50 [9] | MIC90 [9] | MIC50 (Bacteroides caccae [13]) | MIC90 (Bacteroides caccae [13]) | MIC50 (Phocaeicola vulgatus) | MIC90 (Phocaeicola vulgatus) | MIC50 (Bacteroides ovatus) | MIC90 (Bacteroides ovatus)
4 µg/mL: MIC50 [10] | MIC50 (Eubacterium sp. [15]) | MIC50 (Schaalia odontolytica [20]) | MIC50 (Eggerthella lenta [21]) | MIC50 [27] | MIC50 (Bifidobacterium sp. [29])
0.06 µg/mL: MIC (Fusobacterium varium) | MIC (Fusobacterium necrogenes)
72%: Activity (Prevotella bivia [36])
83%: Activity (Clostridioides difficile [6])
0%: Activity (Anaerococcus prevotii [12]) | Activity (Finegoldia magna [17]) | Activity (Prevotella intermedia [25]) | Activity [28] | Activity [35]
1 µg/mL: MIC90 (Clostridium perfringens [1]) | MIC50 (Anaerococcus prevotii [8]) | MIC50 (Finegoldia magna [31]) | MIC90 [38]
64 µg/mL: MIC90 [10] | MIC90 (Eubacterium sp. [15]) | MIC90 (Schaalia odontolytica [20]) | MIC90 (Eggerthella lenta [21]) | MIC90 [27] | MIC90 (Bifidobacterium sp. [29])
0.25 µg/mL: MIC50 (Clostridium perfringens [1]) | MIC50 [38]

Reference: ChEMBL document CHEMBL1671716, “Antimicrobial susceptibility patterns for recent clinical isolates of anaerobic bacteria in South Korea” (2010)
